Active and inactive are the calls of the source. The rule behind the calls is not given here.
Tests used:
[1] = biological target: T1, Estrogen receptor (Homo sapiens) (UniProt P03372); test: Displacement of [3H]estradiol from human recombinant ERalpha assessed as relative binding affinity after 1 hr by liquid scintillation counting relative to estradiol
T1 sequence (whole entry): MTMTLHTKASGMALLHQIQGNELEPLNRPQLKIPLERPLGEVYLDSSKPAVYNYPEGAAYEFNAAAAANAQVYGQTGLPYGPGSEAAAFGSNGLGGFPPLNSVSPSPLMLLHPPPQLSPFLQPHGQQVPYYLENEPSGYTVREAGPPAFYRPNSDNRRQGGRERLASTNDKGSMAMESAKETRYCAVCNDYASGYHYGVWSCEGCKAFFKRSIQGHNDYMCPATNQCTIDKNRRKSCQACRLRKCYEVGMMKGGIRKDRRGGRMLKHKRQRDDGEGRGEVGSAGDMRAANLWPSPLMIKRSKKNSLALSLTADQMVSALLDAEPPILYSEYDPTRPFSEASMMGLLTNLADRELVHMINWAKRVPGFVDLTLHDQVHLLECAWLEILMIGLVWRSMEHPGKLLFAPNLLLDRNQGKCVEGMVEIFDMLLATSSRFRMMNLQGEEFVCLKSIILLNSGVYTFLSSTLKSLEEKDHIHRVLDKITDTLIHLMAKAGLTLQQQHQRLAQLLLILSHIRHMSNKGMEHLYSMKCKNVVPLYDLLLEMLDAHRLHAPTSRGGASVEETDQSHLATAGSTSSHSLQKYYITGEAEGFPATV
Procedure, shortened: (§1)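 Recombinant human ERα or ERβ (0.25 pmol) incubated with [3H]-E2 (10 nM) plus test compound, 1 h at room temperature; compound in DMSO (5% final). Nonspecific binding defined with diethylstilbestrol (10 µM). Receptor–ligand complexes captured on hydroxyapatite, washed, resuspended in ethanol, counted by liquid scintillation.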

[2] = biological target: Estrogen receptor beta (Homo sapiens) (UniProt Q92731); test: Displacement of [3H]estradiol from human recombinant ERbeta assessed as relative binding affinity after 1 hr by liquid scintillation counting relative to estradiol; procedure, shortened: as §1
[3] = biological target: T2, 17-beta-hydroxysteroid dehydrogenase type 2 (Homo sapiens) (UniProt P37059); test: Inhibition of human placental 17beta-HSD2 assessed as formation of [2,4,6,7-3H]-estrone using [2,4,6,7-3H]-estradiol as substrate at 1 uM after 20 mins by radio flow detector-based HPLC analysis in presence of NAD+ as cofactor
T2 sequence (whole entry): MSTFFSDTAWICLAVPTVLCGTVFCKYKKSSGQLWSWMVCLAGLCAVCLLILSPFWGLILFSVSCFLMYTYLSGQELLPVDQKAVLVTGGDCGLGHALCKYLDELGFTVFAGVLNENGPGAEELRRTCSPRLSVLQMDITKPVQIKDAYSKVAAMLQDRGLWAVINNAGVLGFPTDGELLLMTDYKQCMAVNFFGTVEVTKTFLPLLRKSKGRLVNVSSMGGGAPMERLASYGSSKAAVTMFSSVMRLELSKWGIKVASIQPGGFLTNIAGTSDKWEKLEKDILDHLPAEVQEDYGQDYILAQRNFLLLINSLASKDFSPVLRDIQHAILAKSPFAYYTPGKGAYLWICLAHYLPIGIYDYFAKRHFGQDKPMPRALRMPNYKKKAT

[4] = biological target: T3, 17-beta-hydroxysteroid dehydrogenase type 1 (Homo sapiens) (UniProt P14061); test: Inhibition of human placental 17beta-HSD1 using [2,4,6,7-3H]-estrone as substrate at 1 uM after 10 mins by radio flow detector-based HPLC analysis in presence of NADH as cofactor
T3 sequence (whole entry): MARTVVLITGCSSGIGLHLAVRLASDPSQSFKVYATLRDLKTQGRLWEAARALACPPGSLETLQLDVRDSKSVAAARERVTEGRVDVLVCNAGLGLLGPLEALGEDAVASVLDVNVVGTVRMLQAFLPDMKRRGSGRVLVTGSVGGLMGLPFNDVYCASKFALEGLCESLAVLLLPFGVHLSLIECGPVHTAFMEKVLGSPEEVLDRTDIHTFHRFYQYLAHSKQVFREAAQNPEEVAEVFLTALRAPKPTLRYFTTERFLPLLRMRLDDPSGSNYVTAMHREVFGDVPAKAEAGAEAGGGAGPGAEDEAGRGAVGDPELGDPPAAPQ
Procedure, shortened: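 Placental enzyme from the cytosolic fraction after ammonium sulfate precipitation. Incubated with NADH 500 µM, test compound and unlabelled plus [3H]-E1 (500 nM final), 10 min at 37 °C. Stopped, extracted, and steroids separated by HPLC with radioflow detection, as for the type 2 assay.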

Homo sapiens = organism: Homo sapiens; test: Selectivity ratio of IC50 for human placental 17beta-HSD1 to IC50 for human placental 17beta-HSD2
[5] = biological target: T4, 17-beta-hydroxysteroid dehydrogenase type 2 (Homo sapiens, UniProt P37059); test: Inhibition of human placental 17beta-HSD2 assessed as formation of [2,4,6,7-3H]-estrone using [2,4,6,7-3H]-estradiol as substrate after 20 mins by radio flow detector-based HPLC analysis in presence of NAD+ as cofactor
T4 sequence (P37059 whole entry): T2 sequence (whole entry)

[6] = biological target: T5, 17-beta-hydroxysteroid dehydrogenase type 1 (Homo sapiens, UniProt P14061); test: Inhibition of human placental 17beta-HSD1 using [2,4,6,7-3H]-estrone as substrate after 10 mins by radio flow detector-based HPLC analysis in presence of NADH as cofactor
T5 sequence (P14061 whole entry): T3 sequence (whole entry)
Procedure, shortened: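 Enzyme was the ammonium sulfate–precipitated cytosolic fraction of fresh homogenised human placenta. It was incubated at 37 °C for 10 min with NADH (500 µM), inhibitor, and unlabelled plus [3H]-E1 (final 500 nM, 0.15 µCi). Reaction stopped with HgCl2, then ether extraction. E1/E2 were separated by HPLC with radioflow detection.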

[7] = biological target: T2, 17-beta-hydroxysteroid dehydrogenase type 2 (Homo sapiens); test: Inhibition of 17beta-HSD2; conditions: concentration not given here
Procedure, shortened: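 Human placental microsomal fraction (150,000 g) with NAD+ 1500 µM, 37 °C, in 50 mM phosphate buffer containing 20% glycerol and 1 mM EDTA; DMSO 1% final. Started with unlabelled plus [3H]-E2 (500 nM final), run 20 min, stopped with HgCl2, ether-extracted. E1/E2 separated by HPLC with radioflow detection; % conversion = E1/(E1+E2)×100. At least three independent experiments.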

Estrogen receptor beta (Homo sapiens), sequence (Q92731 whole entry): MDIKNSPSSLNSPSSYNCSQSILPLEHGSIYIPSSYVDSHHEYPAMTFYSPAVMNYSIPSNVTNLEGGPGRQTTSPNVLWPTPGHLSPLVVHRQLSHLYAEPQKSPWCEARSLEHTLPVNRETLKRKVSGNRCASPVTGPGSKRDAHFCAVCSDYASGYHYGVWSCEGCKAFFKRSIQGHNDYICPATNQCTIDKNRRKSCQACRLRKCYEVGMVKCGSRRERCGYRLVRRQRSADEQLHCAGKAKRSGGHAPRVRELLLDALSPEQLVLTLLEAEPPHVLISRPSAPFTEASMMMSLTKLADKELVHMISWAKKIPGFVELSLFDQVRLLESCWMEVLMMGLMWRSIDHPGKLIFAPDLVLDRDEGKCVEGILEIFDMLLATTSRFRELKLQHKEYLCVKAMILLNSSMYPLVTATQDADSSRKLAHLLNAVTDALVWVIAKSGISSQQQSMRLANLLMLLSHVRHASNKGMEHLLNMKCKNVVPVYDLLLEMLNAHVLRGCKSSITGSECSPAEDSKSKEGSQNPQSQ

RBA [1] | RBA [2] | Ratio IC50 (Homo sapiens) | SMILES | further results
< 0.1% | < 0.1% |  | CN(Cc1ccccc1)C(=O)c1ccc(-c2cccc(O)c2)s1 | 
< 0.1% | < 0.1% |  | COc1ccc(-c2cccc(C(=O)N(C)Cc3cccc(OC)c3)c2)cc1 | inhibition [3]: 11%; inhibition [4]: inactive
< 0.1% | < 0.1% | > 375 | COc1cccc(CN(C)C(=O)c2ccc(-c3cccc(C)c3)cc2)c1 | 
< 0.1% | < 0.1% |  | COc1ccc(-c2ccc(C(=O)N(C)Cc3ccccc3)s2)cc1 | 
< 0.1% | < 0.1% |  | CN(Cc1ccccc1)C(=O)c1ccc(-c2ccccc2O)s1 | 
< 0.1% | < 0.1% | 8 | CN(Cc1cccc(O)c1)C(=O)c1cccc(-c2cccc(O)c2)c1 | 
< 0.1% | < 0.1% |  | COc1ccc(-c2ccc(C(=O)N(C)Cc3cccc(OC)c3)s2)cc1 | 
< 0.1% | < 0.1% |  | COc1cccc(CN(C)C(=O)c2ccc(-c3ccccc3OC)s2)c1 | inhibition [3]: 49%; inhibition [4]: inactive
< 0.1% | < 0.1% | 73 | COc1cccc(-c2ccc(C(=O)N(C)Cc3cccc(O)c3)s2)c1F | 
< 0.1% | < 0.1% |  | CN(Cc1cccc(O)c1)C(=O)c1cccc(-c2ccc(O)cc2)c1 | 
 |  |  | CN1C(=O)C[C@@H](c2ccccc2)[C@H]1[C@H](O)c1ccc(-c2cccnc2)s1 | IC50 [5]: 50 nM
< 0.1% | < 0.1% |  | COc1cccc(CN(C)C(=O)c2ccc(-c3ccccc3)s2)c1 | 
< 0.1% | < 0.1% | 75 | CN(Cc1cccc(O)c1)C(=O)c1ccc(-c2cccc(N(C)C)c2)s1 | 
< 0.1% | < 0.1% |  | COc1cccc(CN(C)C(=O)c2ccc(-c3ccc(C#N)cc3)s2)c1 | inhibition [3]: inactive; inhibition [4]: inactive
< 0.1% | < 0.1% |  | COc1cccc(CN(C)C(=O)c2cccc(-c3cccc(OC)c3)c2)c1 | 
< 0.1% | < 0.1% |  | COc1cccc(CN(C)C(=O)c2ccc(-c3cccc(OC)c3)cc2)c1 | 
< 0.1% | < 0.1% | 14 | CN(Cc1cccc(O)c1)C(=O)c1ccc(-c2cccc(O)c2)s1 | IC50 [6]: 5450 nM
 |  |  | Cn1nc(-c2cccc(O)c2)nc1-c1ccc(-c2cccc(O)c2)s1 | inhibition [7]: 30%

RBA [1] | RBA [2] | Ratio IC50 (Homo sapiens) | SMILES | further results
< 0.1% | < 0.1% |  | CN(Cc1cccc(O)c1)C(=O)c1ccc(-c2ccc(C#N)cc2)s1 | 
< 0.1% | < 0.1% |  | CN(Cc1cccc(O)c1)C(=O)c1ccc(-c2ccccc2)s1 | 
< 0.1% | < 0.1% | > 250 | COc1cccc(CN(C)C(=O)c2ccc(-c3cccc(OC)c3)s2)c1 | 
< 0.1% | < 0.1% | 15 | CN(Cc1cccc(O)c1)C(=O)c1ccc(-c2ccc(O)cc2)s1 | 
< 0.1% | < 0.1% |  | COc1ccccc1-c1ccc(C(=O)N(C)Cc2ccccc2)s1 | 
< 0.1% | < 0.1% | > 250 | COc1ccc(-c2ccc(C(=O)N(C)Cc3cccc(O)c3)s2)cc1 | 
< 0.1% | < 0.1% | 65 | Cc1cccc(-c2ccc(C(=O)N(C)Cc3cccc(O)c3)s2)c1 | 
< 0.1% | < 0.1% |  | CN(Cc1ccccc1)C(=O)c1ccc(-c2ccc(O)cc2)s1 | 
< 0.1% | < 0.1% |  | CN(Cc1cccc(O)c1)C(=O)c1ccc(-c2cccc(O)c2)cc1 | 
< 0.1% | < 0.1% | 20 | CN(Cc1cccc(O)c1)C(=O)c1ccc(-c2ccccc2O)s1 | 
< 0.1% | < 0.1% |  | Cc1cccc(-c2ccc(C(=O)N(C)Cc3cccc(O)c3)cc2)c1 | 
< 0.1% | < 0.1% | 10 | CN(Cc1cccc(O)c1)C(=O)c1ccc(-c2cccc(F)c2)s1 | 
 |  |  | Cn1nc(-c2cccc(O)c2)nc1-c1ccc(-c2cccc(O)c2)cc1 | inhibition [7]: 42%
< 0.1% | < 0.1% |  | CN(Cc1cccc(O)c1)C(=O)c1ccc(-c2ccc(F)cc2)s1 | 
< 0.1% | < 0.1% |  | COc1cccc(-c2ccc(C(=O)N(C)Cc3ccccc3)s2)c1 | 
< 0.1% | < 0.1% |  | CN(Cc1cccc(O)c1)C(=O)c1ccc(-c2cccc(O)c2F)s1 | 
< 0.1% | < 0.1% |  | CN(C(=O)Cc1cccc(O)c1)c1cccc(-c2ccc(O)cc2)c1 | inhibition [3]: 39%; inhibition [4]: inactive

SMILES | RBA [1] | RBA [2] | Ratio IC50 (Homo sapiens) | further results
C[C@]12CC[C@@H]3c4ccc(O)cc4CC[C@H]3[C@@H]1CC[C@@]21CCCC(=O)O1 | < 0.1% | < 0.1% |  | inhibition [7]: 62%; inhibition [3]: 65%

— ChEMBL document CHEMBL1914317, “Triazole ring-opening leads to the discovery of potent nonsteroidal 17β-hydroxysteroid dehydrogenase type 2 inhibitors” (Eur J Med Chem, 2011)
